# Measured values from ChEMBL document CHEMBL2163334, “Discovery of highly potent and selective pan-Aurora kinase inhibitors with enhanced in vivo antitumor therapeutic index” (J Med Chem, 2012).
# Active and inactive are the calls of the source. The rule behind the calls is not given here.
# What was measured:
# [1] = Protein binding in plasma; format: ADME, cell-free; details: read-out: PPB
# HCT-116 [2] = test: Antitumor activity against human HCT116 cells xenografted in athymic nude rat assessed as tumor growth inhibition at 5 mg/kg, iv administered every other day from day 10 post tumor-injection for 3 weeks relative to vehicle treated control; format: functional; details: read-out: TGI
# Procedure, shortened: (§1)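 Subcutaneous flank HCT-116 xenografts in nude rats; at Day 1 groups of 10 with mean tumor 301-306 mm³. Tail-vein iv in TPPW (2% Tween-80, 5% propylene glycol, 10% PG-400, 83% water) at 10 mL/kg, weight-adjusted: days 1,3,5,8,10,12,15,17,19 or days 1-4, 8-11, 15-18. Irinotecan control 100 mg/kg ip weekly ×3.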
# [3] = AUC (0 to infinity) in Nu/Nu rat at 5 mg/kg, iv administered using TPPW as vehicle; format: ADME, organism-based; set-up: dose 5 mg/kg, route intravenous, time infinity; details: plasma
# Procedure, shortened: (§2)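 Plasma from K3 EDTA blood at 5, 15, 30 min, 1, 2, 4, 6, 24 h; acetonitrile extraction with internal standard, LC-MS/MS on C8 column, 5-95% ACN gradient with 0.05% formic acid.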
# [4] = Volume of distribution in Sprague-Dawley rat at 1 mg/kg, iv administered using PEG400/water as vehicle; format: ADME, organism-based; set-up: dose 1 mg/kg, route intravenous; details: in vivo
# Procedure, shortened: (§3)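 SD rats fasted overnight, given 1 mg/kg iv in PEG400/water (3:1, v/v); three per arm. Blood into K3 EDTA at 5, 15, 30 min, 1, 2, 4, 6, 24 h, spun at 4 °C; plasma extracted with six volumes acetonitrile plus internal standard and quantified by LC-MS/MS (C8 column, formic acid/ACN gradient).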
# [5] = Volume of distribution in Nu/Nu rat at 15 mg/kg, iv administered using TPPW as vehicle; format: ADME, organism-based; set-up: dose 15 mg/kg, route intravenous; details: in vivo; procedure, shortened: as §2
# [6] = Clearance in athymic Nu/Nu rat at 5 mg/kg, iv administered using TPPW as vehicle; format: ADME, organism-based; set-up: dose 5 mg/kg, route intravenous; details: in vivo; procedure, shortened: as §2
# HCT-116 [7] = test: Antitumor activity against human HCT116 cells xenografted in athymic nude rat assessed as tumor growth inhibition at 10 mg/kg, iv administered every other day from day 10 post tumor-injection for 3 weeks relative to vehicle treated control; format: functional; details: read-out: TGI; procedure, shortened: as §1
# HCT-116 [8] = test: Antitumor activity against human HCT116 cells xenografted in athymic nude rat assessed as tumor stasis at 20 mg/kg, iv administered every other day from day 10 post tumor-injection for 3 weeks […]; format: functional, organism-based; set-up: dose 20 mg/kg
# Procedure, shortened: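 HCT-116 flank xenografts in nude rats, groups of 10 at mean 301-306 mm³; iv tail-vein dosing in TPPW at 10 mL/kg on days 1,3,5,8,10,12,15,17,19; tumors followed after dosing stopped, study ending day 42 or day 60.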
# [9] = AUC (0 to infinity) in Nu/Nu rat at 50 mg/kg, iv administered using TPPW as vehicle; format: ADME, organism-based; set-up: time infinity, dose 50 mg/kg, route intravenous; details: plasma; procedure, shortened: as §2
# Aurora kinase A [10] = biological target: T1, Aurora kinase A (Homo sapiens, UniProt O14965); test: Binding affinity to Aurora kinase A catalytic domain by competition binding assay
# T1 sequence (O14965 whole entry): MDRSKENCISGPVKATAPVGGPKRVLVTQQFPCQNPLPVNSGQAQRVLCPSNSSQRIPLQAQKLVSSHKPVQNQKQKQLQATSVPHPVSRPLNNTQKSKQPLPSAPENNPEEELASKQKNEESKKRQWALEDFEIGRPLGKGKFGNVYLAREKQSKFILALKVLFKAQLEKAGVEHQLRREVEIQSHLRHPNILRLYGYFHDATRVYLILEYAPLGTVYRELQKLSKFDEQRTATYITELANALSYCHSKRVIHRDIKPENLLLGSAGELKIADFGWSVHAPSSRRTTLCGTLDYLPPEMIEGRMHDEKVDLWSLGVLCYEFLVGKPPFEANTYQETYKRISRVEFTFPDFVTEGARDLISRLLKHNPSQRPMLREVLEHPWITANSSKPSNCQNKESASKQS
# Aurora kinase B [11] = biological target: T2, Aurora kinase B (Homo sapiens, UniProt Q96GD4); test: Inhibition of Aurora kinase B-mediated histone H3 Ser10 phosphorylation in human HCT116 cells after 2 hrs by sandwich ELISA; format: cell-based, HCT-116
# Procedure, shortened: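 HCT-116 cells seeded 4 × 10⁴/well, 4-6 h at 37 °C, then arrested overnight (16-18 h) with nocodazole at 66 ng/mL final. Treated 2 h with nine-point 3-fold dilutions in DMSO; lysed with phosphatase inhibitor, phospho-H3 (Ser10) sandwich ELISA read at 450 nm. IC50 = 50% inhibition of phosphorylation; duplicate runs averaged.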
# [12] = AUC (0 to infinity) in Nu/Nu rat at 15 mg/kg, iv administered using TPPW as vehicle; format: ADME, organism-based; set-up: dose 15 mg/kg, route intravenous, time infinity; details: plasma; procedure, shortened: as §2
# [13] = Half life in Nu/Nu rat at 5 mg/kg, iv administered using TPPW as vehicle; format: ADME, organism-based; set-up: dose 5 mg/kg, route intravenous; details: in vivo; procedure, shortened: as §2
# HCT-116 [14] = test: Antitumor activity against human HCT116 cells xenografted in athymic nude rat assessed as tumor growth inhibition at 20 mg/kg, iv administered every other day from day 10 post tumor-injection for 3 weeks relative to vehicle treated control; format: functional; details: read-out: TGI; procedure, shortened: as §1
# Rattus norvegicus [15] = test: Toxicity in athymic nude rat bearing human HCT116 cells assessed body weight loss up to 20 mg/kg, iv administered every other day from day 10 post tumor-injection for 3 weeks; format: organism-based, HCT-116; set-up: dose 20 mg/kg, route intravenous; details: in vivo, 504 h; procedure, shortened: as §1
# [16] = Half life in Nu/Nu rat at 50 mg/kg, iv administered using TPPW as vehicle; format: ADME, organism-based; set-up: dose 50 mg/kg, route intravenous; details: in vivo; procedure, shortened: as §2
# [17] = AUC (0 to infinity) in Sprague-Dawley rat at 1 mg/kg, iv administered using PEG400/water as vehicle; format: ADME, organism-based; set-up: time infinity, dose 1 mg/kg, route intravenous; details: plasma; procedure, shortened: as §3
# HCT-116 [18] = test: Antiproliferative activity against human HCT116 cells after 72 hrs by BrdU-based ELISA; format: functional, cell-based; details: HCT-116, 72 h
# Procedure, shortened: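 HCT-116 cells in McCoy's 5A with 10% FBS and pen/strep, seeded 800 cells/well, left overnight at 37 °C, 5% CO2. Nine-point 3-fold serial dilutions in DMSO added for 72 h; BrdU colorimetric ELISA read at 450 and 690 nm. IC50 is the concentration halving proliferation; duplicate runs averaged.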
# [19] = Clearance in athymic Nu/Nu rat at 50 mg/kg, iv administered using TPPW as vehicle; format: ADME, organism-based; set-up: dose 50 mg/kg, route intravenous; details: in vivo; procedure, shortened: as §2
# [20] = Clearance in athymic Nu/Nu rat at 15 mg/kg, iv administered using TPPW as vehicle; format: ADME, organism-based; set-up: dose 15 mg/kg, route intravenous; details: in vivo; procedure, shortened: as §2
# HCT-116 [21] = test: Antitumor activity against human HCT116 cells xenografted in iv dosed athymic nude rat assessed as tumor growth inhibition administered every other day from day 10 post tumor-injection for 3 weeks relative to vehicle treated control; format: functional, organism-based; procedure, shortened: as §1
# [22] = Volume of distribution in Nu/Nu rat at 50 mg/kg, iv administered using TPPW as vehicle; format: ADME, organism-based; set-up: dose 50 mg/kg, route intravenous; details: in vivo; procedure, shortened: as §2
# Aurora kinase B [23] = biological target: T2, Aurora kinase B; test: Binding affinity to Aurora kinase B catalytic domain by competition binding assay
# Rattus norvegicus [24] = test: Toxicity in athymic nude rat bearing human HCT116 cells assessed as adverse effects at 5 to 10 mg/kg, iv administered QD for 4 days per week followed by 3 days off per week for 3 weeks; format: organism-based, HCT-116; set-up: dose 5-10 mg/kg, route intravenous; details: in vivo; procedure, shortened: as §1
# Rattus norvegicus [25] = test: Toxicity in athymic nude rat bearing human HCT116 cells assessed as adverse effects at 2.5 mg/kg, iv administered QD for 4 days per week followed by 3 days off per week for 3 weeks; format: organism-based, HCT-116; set-up: dose 2.5 mg/kg, route intravenous; details: in vivo; procedure, shortened: as §1
# [26] = Volume of distribution in Nu/Nu rat at 5 mg/kg, iv administered using TPPW as vehicle; format: ADME, organism-based; set-up: dose 5 mg/kg, route intravenous; details: in vivo; procedure, shortened: as §2
# Aurora kinase A [27] = biological target: T1, Aurora kinase A; test: Inhibition of Aurora kinase A autophosphorylation in human HEK293 cells after 2 hrs by phosphor antibody readout assay; format: cell-based
# T2 sequence (Q96GD4 whole entry): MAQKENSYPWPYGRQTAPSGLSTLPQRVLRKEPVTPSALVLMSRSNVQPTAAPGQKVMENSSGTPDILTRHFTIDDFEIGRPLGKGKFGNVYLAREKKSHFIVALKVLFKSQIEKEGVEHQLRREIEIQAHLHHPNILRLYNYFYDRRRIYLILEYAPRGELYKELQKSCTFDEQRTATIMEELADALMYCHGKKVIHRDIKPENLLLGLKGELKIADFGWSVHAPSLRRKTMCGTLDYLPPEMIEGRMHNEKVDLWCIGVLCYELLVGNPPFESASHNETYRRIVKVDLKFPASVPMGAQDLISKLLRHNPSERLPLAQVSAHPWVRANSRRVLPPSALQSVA
structure (smiles),measurement,setting,value
Cc1cc(Nc2nc(Sc3ccc(NC(=O)CN4CC[C@@H](C(=O)N5CCC(F)(F)C5)C4)cc3)nn3cccc23)n[nH]1,fraction unbound,[1],0.01
same,inhibition in vivo at 5 mg/kg,HCT-116 [2],45%
same,AUC(0-inf),[3],7.7 µM·h
same,Vd,[4],7 L/kg
same,Vd,[5],0.8 L/kg
same,clearance,[6],19.2 mL/min/kg
same,inhibition in vivo at 10 mg/kg,HCT-116 [7],60%
same,Activity,HCT-116 [8],Active
same,AUC(0-inf),[9],181 µM·h
same,Kd,Aurora kinase A [10],5.8 nM
same,IC50,Aurora kinase B [11],6.1 nM
same,AUC(0-inf),[12],34.4 µM·h
same,half-life,[13],1.1 h
same,inhibition in vivo at 20 mg/kg,HCT-116 [14],85%
same,Activity,Rattus norvegicus [15],Non-toxic
same,half-life,[16],2.9 h
same,AUC(0-inf),[17],1.4 µM·h
same,IC50,HCT-116 [18],1.2 nM
same,clearance,[19],5.23 mL/min/kg
same,clearance,[20],12.5 mL/min/kg
same,TGI,HCT-116 [21],Active
same,Vd,[22],0.62 L/kg
same,Kd,Aurora kinase B [23],1.7 nM
same,Activity,Rattus norvegicus [24],Non-toxic
same,Activity,Rattus norvegicus [25],Non-toxic
same,Vd,[26],0.7 L/kg
same,IC50,Aurora kinase A [27],1 nM
